Consider eight molecules from paper PMC4650587 (Cell Research, 2014).

“Also recorded” adds a separate entry of the source. Read-outs that look alike come from different tables or passages of the source.

One assay relates to AMPK. As to conditions: cited from earlier work.
In assay [1] the target is human α1β2γ1 AMPK (Homo sapiens, UniProt P54619). Format: biochemical.
Assay [2] relates to AID-αRIM / core AMPK(α1[395-550]-β2[187-272]-γ1). Put plainly: AlphaScreen interaction between biotinylated core AMPK and His6GST-AID-αRIM. Format: binding, human. Conditions: wild-type AID-αRIM; AMP 0.2 mM, ATP 1 mM. A digest of the protocol:
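Two-protein AlphaScreen pairing 100 nM His6-tagged protein on nickel acceptor beads with 100 nM biotin-tagged protein on streptavidin donor beads. Biotinylated core AMPK (α1[395-550]-β2[187-272]-γ1) was an avitag fusion biotinylated in E. coli by co-expressed BirA with 40 μM biotin. Reactions ran in 50 mM MOPS pH 7.4, 50 mM NaF, 50 mM CHAPS, 0.1 mg/ml BSA, 0.2 mM AMP, 1 mM ATP.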

The test system of assay [3] is recombinant, E. coli-expressed AMPK. As to conditions: cited from earlier work.
Another assay deals with rat liver AMPK. As to conditions: cited from earlier work.
Another assay has as its target holo-AMPK. Put plainly: AlphaScreen CBM-KD interaction in holo-AMPK. Format: binding, human. Conditions: glycogen 0.5 mg/ml, cyclodextrin 2 mM.
Assay [4] deals with CBM-KD interaction of AMPK. Description: AlphaScreen interaction between isolated biotin-CBM and His6-KD in trans. Format: binding, human. A digest of the protocol: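 Biotin-CBM (β2[75-163] avitag, biotinylated in vivo) was split in two. One half was phosphorylated in trans by CaMKKβ-phosphorylated His6-KD (CBM:KD 50:1, 4 h, RT), then freed of KD by Ni column and size exclusion. 100 nM biotin-CBM on streptavidin donor beads was paired with 100 nM His6-KD on Ni acceptor beads. Buffer: 50 mM MOPS pH 7.4, 50 mM NaF, 50 mM CHAPS, 0.1 mg/ml BSA.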

Assay [5] relates to human α1β2γ1 AMPK. Put plainly: Radioactive kinase assay. Format: biochemical. As to conditions: phosphorylated AMPK; 1 mg/ml glycogen.
Assay [6] concerns the target T1, AMPK γ1(24-327), γ-subunit of the crystallised holo-AMPK (human, UniProt P54619 24-327). Put plainly: crystal structure.
Assay [7] concerns the target T1, AMPK γ1(24-327), γ-subunit of the …. Put plainly: crystal structure. The source holds these as a separate data set.

T1 sequence (P54619 24-327): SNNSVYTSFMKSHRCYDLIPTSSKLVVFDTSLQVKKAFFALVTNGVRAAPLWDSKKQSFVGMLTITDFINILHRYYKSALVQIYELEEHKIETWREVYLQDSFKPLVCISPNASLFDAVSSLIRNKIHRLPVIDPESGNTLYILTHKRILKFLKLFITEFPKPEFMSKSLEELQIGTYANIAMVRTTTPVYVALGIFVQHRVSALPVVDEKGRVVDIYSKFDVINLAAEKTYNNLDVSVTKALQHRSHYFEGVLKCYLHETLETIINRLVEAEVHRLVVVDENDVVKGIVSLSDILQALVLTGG
Chain of human α1β2γ1 AMPK (Homo sapiens, UniProt P54619) (P54619 24-327, one chain of several): as the sequence (P54619 24-327) above
Chain of human α1β2γ1 AMPK (Homo sapiens, UniProt P54619) (Q13131 20-559 partner, one chain of several): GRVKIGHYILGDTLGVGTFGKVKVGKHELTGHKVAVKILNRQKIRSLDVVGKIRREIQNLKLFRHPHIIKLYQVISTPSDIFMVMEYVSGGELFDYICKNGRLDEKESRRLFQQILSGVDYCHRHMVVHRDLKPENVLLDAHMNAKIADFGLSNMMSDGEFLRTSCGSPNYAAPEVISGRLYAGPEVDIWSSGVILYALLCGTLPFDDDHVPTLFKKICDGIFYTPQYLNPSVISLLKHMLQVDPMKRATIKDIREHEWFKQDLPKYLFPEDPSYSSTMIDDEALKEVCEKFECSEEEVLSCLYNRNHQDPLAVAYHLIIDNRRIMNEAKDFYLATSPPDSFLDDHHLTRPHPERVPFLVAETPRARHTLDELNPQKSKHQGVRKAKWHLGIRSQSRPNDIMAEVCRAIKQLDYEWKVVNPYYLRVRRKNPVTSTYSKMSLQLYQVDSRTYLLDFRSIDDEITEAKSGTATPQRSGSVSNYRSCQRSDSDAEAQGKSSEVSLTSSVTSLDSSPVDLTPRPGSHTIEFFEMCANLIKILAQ

For the molecule `N#Cc1c(O)c2c(-c3ccc(-c4ccccc4O)cc3)csc2[nH]c1=O` [A769662], the “effect on kinase activity” value with AMPK is recorded as “increase kinase activity”.
Regarding `Nc1ncnc2c1ncn2[C@@H]1O[C@H](COP(=O)(O)O)[C@@H](O)[C@H]1O` [AMP], at human α1β2γ1 AMPK [1] (2 μM AMP), the “change of luminescence signal, α-γ tagged AMPK” value was “doubled the luminescence signal”. Besides, the “effect on AID-αRIM / core AMPK interaction signal” value in assay [2] is listed as “increased”.
In the case of `Nc1ncnc2c1ncn2[C@@H]1O[C@H](COP(=O)(O)OP(=O)(O)OP(=O)(O)O)[C@@H](O)[C@H]1O` [ATP], the “change of luminescence signal, α-γ tagged AMPK” value on human α1β2γ1 AMPK [1] (1 mM ATP) is reported as “decreased the signal by a factor of two”. Also, the “effect on AID-αRIM / core AMPK interaction signal” value in assay [2] was “decreased”.
In the case of `Cc1ccc(Oc2nc3cc(-c4ccc5c(ccn5C)c4)c(Cl)cc3[nH]2)cc1C(=O)O` [compound 991], the “effect on kinase activity” value in the assay on AMPK was “increase kinase activity”.
Regarding `OC[C@H]1O[C@@H]2O[C@H]3[C@H](O)[C@@H](O)[C@@H](O[C@H]4[C@H](O)[C@@H](O)[C@@H](O[C@H]5[C@H](O)[C@@H](O)[C@@H](O[C@H]6[C@H](O)[C@@H](O)[C@@H](O[C@H]7[C@H](O)[C@@H](O)[C@@H](O[C@H]8[C@H](O)[C@@H](O)[C@@H](O[C@H]1[C@H](O)[C@H]2O)O[C@@H]8CO)O[C@@H]7CO)O[C@@H]6CO)O[C@@H]5CO)O[C@@H]4CO)O[C@@H]3CO` [cyclodextrin, β-cyclodextrin hydrate], in [3], the “effect on catalytic activity of recombinant AMPK” value is reported as “mildly inhibit”. Also, the “effect on activity of immunoprecipitated native rat liver AMPK” value in the assay with rat liver AMPK is “more substantially inhibit”. In addition, the “effect on AlphaScreen signal of holo-AMPK (CBM-KD)” value at holo-AMPK (phosphorylated AMPK) is “smaller decrease”. For the same molecule, the “effect on CBM-KD interaction signal” value is “greatly reduced the interaction; also recorded: strongly reduced the interaction” in assay [4] (non-phosphorylated CBM, cyclodextrin 2 mM) and “mildly; also recorded: only weakly reduced the interaction” in assay [4] (phosphorylated CBM, cyclodextrin 2 mM).
In the case of glycogen, the “effect on catalytic activity of recombinant AMPK” value in assay [3] is listed as “mildly inhibit”. Further, in the assay with rat liver AMPK, the “effect on activity of immunoprecipitated native rat liver AMPK” value was “more substantially inhibit”. In the assay with rat liver AMPK (purified rat liver AMPK), the “effect on activity of purified rat liver AMPK” value was “did not detect an effect”. For the same molecule, the “effect on AlphaScreen signal of holo-AMPK (CBM-KD)” value at holo-AMPK (non-phosphorylated AMPK) is “significant (P < 0.01) signal decrease”; on holo-AMPK (phosphorylated AMPK), “smaller decrease”. In addition, the “effect on AMPK catalytic activity” value in the assay on human α1β2γ1 AMPK [5] is on record as “failed to detect an effect”. Also, in [4] (phosphorylated and non-phosphorylated CBM, glycogen 0.5 mg/ml), the “effect on CBM-KD interaction signal” value is listed as “almost abolished this interaction”.

B1: phosphorylated AMPK β2(76-272), β-subunit of the crystallised phosphorylated holo-AMPK (domain or fragment)
chain: ARPTVIRWSEGGKEVFISGSFNNWSTKIPLIKSHNDFVAILDLPEGEHQYKFFVDGQWVHDPSEPVVTSQLGTINNLIHVKKSDFEVFDALKLDSMESSETSCRDLSSSPPGPYGQEMYAFRSEERFKSPPILPPHLLQVILNKDTNISCDPALLPEPNHVMLNHLYALSIKDSVMVLSATHRYKKKYVTTLLYKPI
modifications: phosphoserine at 108 (autophosphorylated)
Turning to B1, in assay [6], the binding result was “binds”.

B2: non-phosphorylated AMPK β2(76-272), β-subunit of the crystallised non-phosphorylated holo-AMPK (domain or fragment)
chain: B1 chain
For the molecule B2, the binding result in [7] is “binds”.
